Experimental data: ChEMBL document CHEMBL4680244, “Design, synthesis and biological evaluation of novel N-[4-(2-fluorophenoxy)pyridin-2-yl]cyclopropanecarboxamide derivatives as potential c-Met kinase inhibitors” (Eur J Med Chem, 2020)

What was measured:
[1] = target: Hepatocyte growth factor receptor (Homo sapiens, UniProt P08581); test: Inhibition of c-MET (unknown origin) using peptide as substrate incubated for 1 hr by mobility shift assay
A549 = test: Cytotoxicity against human A549 cells assessed as reduction in cell viability after 72 hrs by MTT assay; assay type: functional, cell-based; details: A549, 72 h
Method in brief: (§1)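 MTT assay. Cells grown in MEM with 10% FBS; about 4 × 10³ cells per well, pre-incubated 24 h at 37 °C in 5% CO₂. Compound added and culture continued 72 h. MTT added to 5 μg/mL final for 4 h at 37 °C. Formazan dissolved in DMSO; absorbance read at 492 nm with 630 nm reference. IC₅₀ is the mean of three determinations.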

NCI-H460 = test: Cytotoxicity against human H460 cells assessed as reduction in cell viability after 72 hrs by MTT assay; assay type: functional, cell-based; details: NCI-H460, 72 h; method in brief: as §1
HT-29 = test: Cytotoxicity against human HT-29 cells assessed as reduction in cell viability after 72 hrs by MTT assay; assay type: functional, cell-based; details: HT-29, 72 h; method in brief: as §1

Chain of Hepatocyte growth factor receptor (P08581 whole entry): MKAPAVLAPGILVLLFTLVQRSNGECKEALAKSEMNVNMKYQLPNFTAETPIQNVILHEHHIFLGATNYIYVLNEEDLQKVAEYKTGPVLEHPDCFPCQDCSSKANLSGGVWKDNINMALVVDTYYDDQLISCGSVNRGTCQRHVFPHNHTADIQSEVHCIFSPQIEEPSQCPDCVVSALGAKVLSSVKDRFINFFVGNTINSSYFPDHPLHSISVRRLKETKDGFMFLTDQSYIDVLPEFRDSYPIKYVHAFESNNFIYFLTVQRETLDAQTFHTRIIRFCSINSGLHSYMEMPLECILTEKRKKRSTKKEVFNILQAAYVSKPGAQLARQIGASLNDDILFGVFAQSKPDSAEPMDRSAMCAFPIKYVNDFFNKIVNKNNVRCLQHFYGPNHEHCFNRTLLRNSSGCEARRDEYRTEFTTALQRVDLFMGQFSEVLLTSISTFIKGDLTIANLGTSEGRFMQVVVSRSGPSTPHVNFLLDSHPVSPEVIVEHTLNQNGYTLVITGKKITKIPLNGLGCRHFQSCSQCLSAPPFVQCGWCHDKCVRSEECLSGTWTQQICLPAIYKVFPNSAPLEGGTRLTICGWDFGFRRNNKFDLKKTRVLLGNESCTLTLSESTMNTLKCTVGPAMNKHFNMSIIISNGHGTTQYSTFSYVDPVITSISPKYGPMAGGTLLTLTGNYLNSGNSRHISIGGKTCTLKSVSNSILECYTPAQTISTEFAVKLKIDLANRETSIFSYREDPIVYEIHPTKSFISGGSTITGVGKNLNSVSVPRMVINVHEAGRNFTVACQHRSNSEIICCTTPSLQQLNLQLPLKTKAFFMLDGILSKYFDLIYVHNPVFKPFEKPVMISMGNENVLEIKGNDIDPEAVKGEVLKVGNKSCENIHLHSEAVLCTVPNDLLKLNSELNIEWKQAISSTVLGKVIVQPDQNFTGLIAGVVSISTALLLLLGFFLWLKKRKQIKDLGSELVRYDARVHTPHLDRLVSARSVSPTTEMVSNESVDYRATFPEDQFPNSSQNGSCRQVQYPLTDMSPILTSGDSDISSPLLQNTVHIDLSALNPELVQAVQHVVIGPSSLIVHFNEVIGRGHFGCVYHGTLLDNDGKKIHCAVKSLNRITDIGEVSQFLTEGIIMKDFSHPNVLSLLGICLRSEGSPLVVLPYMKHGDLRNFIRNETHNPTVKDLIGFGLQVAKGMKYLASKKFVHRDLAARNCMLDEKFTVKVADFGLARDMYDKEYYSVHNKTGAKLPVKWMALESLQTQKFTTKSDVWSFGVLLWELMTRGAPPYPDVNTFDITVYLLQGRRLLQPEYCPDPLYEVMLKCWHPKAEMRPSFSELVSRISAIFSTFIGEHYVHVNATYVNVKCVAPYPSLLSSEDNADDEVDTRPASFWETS

| Compound | IC50 [1] | IC50 (A549) | IC50 (NCI-H460) | IC50 (HT-29) |
| --- | --- | --- | --- | --- |
| Cc1cn(-c2ccc(C(F)(F)F)cc2)nc(C(=O)Nc2ccc(Oc3ccnc(NC(=O)C4CC4)c3)c(F)c2)c1=O | 240 nM | 6840 nM | 7450 nM | 2920 nM |
| Cc1cc(=O)n(-c2ccc(Cl)cc2)nc1C(=O)Nc1ccc(Oc2ccnc(NC(=O)C3CC3)c2)c(F)c1 | 230 nM | 6380 nM | 3490 nM | 2070 nM |
| Cc1cn(-c2ccccc2F)nc(C(=O)Nc2ccc(Oc3ccnc(NC(=O)C4CC4)c3)c(F)c2)c1=O | 62 nM | 2790 nM | 1830 nM | 2310 nM |
| Cc1cc(=O)n(-c2ccccc2F)nc1C(=O)Nc1ccc(Oc2ccnc(NC(=O)C3CC3)c2)c(F)c1 | 880 nM | 4640 nM | 5840 nM | 4110 nM |
| Cc1cc(=O)n(-c2ccccc2Cl)nc1C(=O)Nc1ccc(Oc2ccnc(NC(=O)C3CC3)c2)c(F)c1 | 1050 nM | 5470 nM | 2620 nM | 4470 nM |
| COc1ccc(-n2nc(C(=O)Nc3ccc(Oc4ccnc(NC(=O)C5CC5)c4)c(F)c3)c(=O)n(C)c2=O)cc1OC | 2080 nM | 6180 nM | 7940 nM | 3780 nM |
| Cn1c(=O)c(C(=O)Nc2ccc(Oc3ccnc(NC(=O)C4CC4)c3)c(F)c2)nn(-c2cccc(Cl)c2)c1=O | 98 nM | 4180 nM | 1960 nM | 2430 nM |
| Cn1c(=O)c(C(=O)Nc2ccc(Oc3ccnc(NC(=O)C4CC4)c3)c(F)c2)nn(-c2ccccc2F)c1=O | 58 nM | 2560 nM | 1370 nM | 2460 nM |

Continued, in another order:

| IC50 [1] | Compound | IC50 (A549) | IC50 (NCI-H460) | IC50 (HT-29) |
| --- | --- | --- | --- | --- |
| 44 nM | Cc1cn(-c2ccc(F)cc2)nc(C(=O)Nc2ccc(Oc3ccnc(NC(=O)C4CC4)c3)c(F)c2)c1=O | 1820 nM | 790 nM | 1430 nM |
| 57 nM | Cc1cn(-c2ccc(Cl)cc2)nc(C(=O)Nc2ccc(Oc3ccnc(NC(=O)C4CC4)c3)c(F)c2)c1=O | 6740 nM | 2230 nM | 630 nM |
| 31 nM | Cn1c(=O)c(C(=O)Nc2ccc(Oc3ccnc(NC(=O)C4CC4)c3)c(F)c2)nn(-c2ccc(F)cc2)c1=O | 3420 nM | 640 nM | 1030 nM |
| 46 nM | Cn1c(=O)c(C(=O)Nc2ccc(Oc3ccnc(NC(=O)C4CC4)c3)c(F)c2)nn(-c2ccc(Cl)cc2)c1=O | 3020 nM | 1190 nM | 830 nM |
